MrgX1 allo act = allosterically activates human MrgX1 receptor signaling; Q96LB2; MrgX1-HEK293, Fluo-4 calcium flux, FDSS; hits give high values; B-score at 10 µM; hit rate 0.63% among 310,000; AID 588675;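 active means plate-corrected calcium response at least 3 library SD above typical, normal starting fluorescence, not activating the receptor alone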;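 further: compound read alongside a low EC10 to EC30 dose of BAM8-22 agonist; peak minus trough fluorescence over baseline measured at the second addition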
Target sequence (Q96LB2 whole entry, looked up): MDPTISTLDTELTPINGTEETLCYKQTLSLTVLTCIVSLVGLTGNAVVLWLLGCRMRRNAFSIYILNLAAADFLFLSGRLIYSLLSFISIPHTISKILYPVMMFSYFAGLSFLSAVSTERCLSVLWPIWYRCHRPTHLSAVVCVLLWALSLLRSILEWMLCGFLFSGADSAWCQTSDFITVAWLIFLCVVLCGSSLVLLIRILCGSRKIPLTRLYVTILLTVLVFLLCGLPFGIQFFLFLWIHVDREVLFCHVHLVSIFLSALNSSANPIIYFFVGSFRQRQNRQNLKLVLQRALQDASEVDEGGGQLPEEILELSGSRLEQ
MrgX1 agonist = activates human MrgX1 receptor signaling; MrgX1-HEK293 cells, Fluo-4 calcium fluorescence, agonist mode; hits give high values; AID 588627; Q96LB2; B-score at 10 µM; hit rate 0.44% among 310,000;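 active means calcium response B-score plate-corrected fluorescence ratio at least 3 library SD, with starting fluorescence B-score inside 5 SD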
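System – MrgX1-expressing HEK293 cells · Incubation – cells plated overnight, dye loaded 0.5 h 37 °C, 0.5 h room temperature · Technique – kinetic Fluo-4 NW fluorescence of intracellular calcium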
RGS4 pot = RGS4 potentiation or activation | B-score at 10 µM | HEK293 M3R/inducible RGS4, carbachol calcium flux Fluo4; hits give low values | AID 463111 | hit rate 0.92% among 310,000;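 active means B-score of the integrated calcium signal more than 4 SD below the library mean, with starting fluorescence not abnormally high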;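 further: negative B-score means reduced calcium response which marks RGS4 activation or potentiation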
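Reagent: ECmax carbachol challenge; Test system: M3R-expressing HEK293 line, RGS4 induced by doxycycline; Schedule: overnight RGS4 induction, 30 min dye load 37 °C, 20 min compound RT; Detection: calcium dye Fluo4 fluorescence; Read-out: Agonist-evoked peak-minus-minimum fluorescence over baseline, integrated ratio, B score.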
MrgX1 antag = antagonists of human MrgX1 receptor. Q96LB2. MRGX1-HEK293 calcium flux, Fluo-4, BAM8-22 antagonism; hits give low values. B-score at 10 µM. hit rate 1.3% among 310,000;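 active means calcium-response B-score plate-corrected more than 3 library SD below zero, starting fluorescence within 5 deviations, no agonist response on first addition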;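 further: peak minus trough fluorescence over baseline after final BAM8-22 challenge near maximal dose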
RGS4 inh = human RGS4 inhibition; B-score at 10 µM; HEK293 M3R/RGS4 inducible, Fluo-4 calcium flux; hits give high values; triggered by carbachol at its EC20; hit rate 0.45% among 310,000; P49798; AID 463165;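 active means B-score, a plate-corrected calcium signal, over three deviations above library mean, with baseline fluorescence within five deviations of library mean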;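 further: RGS4 expression induced by doxycycline in cells with stable M3 receptor; B-score is computed from the integrated fluorescence ratio over baseline after carbachol; higher B-score means a larger calcium signal and so more RGS4 inhibition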
Target sequence (P49798 whole entry, looked up): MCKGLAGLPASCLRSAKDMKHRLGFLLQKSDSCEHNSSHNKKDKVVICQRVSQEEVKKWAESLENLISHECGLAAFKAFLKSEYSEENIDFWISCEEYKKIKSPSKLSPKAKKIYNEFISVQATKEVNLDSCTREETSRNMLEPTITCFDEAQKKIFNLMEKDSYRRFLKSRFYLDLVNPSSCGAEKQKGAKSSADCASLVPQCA
MrgX1 allo conf = confirmation of human MrgX1 receptor positive allosteric modulators. shares compounds with MrgX1 allo act. MrgX1-HEK293, Fluo-4 calcium fluorescence, FDSS. activation (ratio percentage), % at 10 µM. hit rate 13% among 1,200;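 active means ratio at least 3 SD above the weak peptide control, stable starting fluorescence, no direct agonism earlier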;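 further: compound followed by low BAM8-22 agonist challenge near EC20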
MrgX1 ant reconf = confirmation of human MrgX1 receptor antagonists | shares compounds with MrgX1 antag | hit rate 19% among 2,300 | remaining BAM8-22 calcium response % of control (hits give low values), % at 10 µM | MrgX1-HEK293, BAM8-22 calcium flux, Fluo-4; hits give low values;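 active means remaining agonist calcium response no higher than 100% minus 3 SD of agonist-only control wells, with starting fluorescence near control levels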;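 further: agonist BAM8-22 given at a near maximal EC90 to ECmax level; peak minus minimum fluorescence divided by baseline after agonist addition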
HEK293 Ca flux = counter-screen for MrgX1 antagonists: effect in parental HEK293 cells. shares compounds with MrgX1 antag. hit rate 2% among 4,000. fluorescence ratio F(max-min)/F0 at 10 µM. Fluo-4 calcium fluorescence, FDSS;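 active means duplicate-averaged calcium fluorescence ratio at least three times the standard deviation of buffer wells, a nonspecific response in parental cells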
HEK293 Ca counter = MrgX1 allosteric activator counter-screen hit in parental HEK293 cells | shares compounds with MrgX1 antag | fluorescence ratio F(max-min)/F0 at 10 µM | hit rate 0.4% among 4,000 | AID 624114 | parental HEK293 calcium flux, Fluo-4 fluorescence ratio; hits give high values;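 active means calcium fluorescence ratio, averaged over duplicates, at least 3 SD of the buffer-well ratio, meaning a nonspecific response in receptor-free cells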;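 further: untransfected parental HEK293 lacking MrgX1 used as counterscreen for MrgX1 allosteric activators; fluorescence change taken during the second addition on a kinetic imager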
HEK293 Ca cntr2 = counter-screen for MrgX1 activators: effect in parental HEK293 cells; shares compounds with MrgX1 antag; Fluo-4 calcium fluorescence (FDSS); hits give high values; fluorescence ratio F(max-min)/F0 at 10 µM; hit rate 8.7% among 4,000; AID 624115;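 active means calcium fluorescence ratio at least three times the spread of buffer wells, meaning a non-specific response in parental cells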
Numbers stand for hits; . = inactive; / = no result given. This is a sample that favours compounds with a hit; in the whole collection about 3.5% have one here.

SMILES	MrgX1 allo act	MrgX1 agonist	RGS4 pot	MrgX1 antag	RGS4 inh	MrgX1 ant reconf	HEK293 Ca flux	HEK293 Ca counter	HEK293 Ca cntr2	others
CCC(CC)C1=NN2C(=N)/C(=C/c3ccc(OC(=O)c4ccco4)cc3)C(=O)N=C2S1	.	.	.	.	.	/	/	/	/
O=C(NC1CCCC1)c1cc(COc2ccc3ncccc3c2)on1	.	.	.	.	.	/	/	/	/
CCN(CC)CCCNc1ncnc2ccccc12	.	.	.	.	.	/	/	/	/
COC(=O)[C@H](C)NC(=O)Nc1cc(OC)ccc1OC	.	.	.	.	.	/	/	/	/
CC(=O)c1cccc(NC(=O)CN2CCc3cc4c(cc3C2C)OCCCO4)c1 (stereo not drawn)	.	.	.	.	.	/	/	/	/
Cc1ccc(-n2nc(C)c(=O)c(-c3ccccc3)c2NC(=O)C(C)C)cc1	.	.	.	.	.	/	/	/	/
Cc1ccn2c(C(=O)N/N=C/c3ccc(CNC(=O)C(=O)Nc4ccc(C)c(C)c4)o3)c(C)nc2c1	.	.	.	.	.	/	/	/	/
COC(=O)c1ccccc1NC(=O)COC(=O)C1CCCCC1	8.3	.	.	.	.	/	.	.	.	MrgX1 allo conf=.
Cc1cc(C)n(S(=O)(=O)c2cccc(Cl)c2Cl)n1	.	.	.	.	.	/	/	/	/
O=C(Cc1ccccc1)Nc1ccnn1C1CCN(Cc2nccs2)CC1	.	.	.	.	.	/	/	/	/
CC(=O)NC(Cc1ccc(F)cc1)C(=O)NC1CCN(C(=O)Nc2ccc(F)cc2)CC1 (stereo not drawn)	59.5	.	.	.	.	/	.	.	.	MrgX1 allo conf=.
Cc1ccc(Nc2nc3ccccc3c(=O)s2)cc1	.	.	.	-7.3	.	.	.	.	.
CC(C)(C)N=C1NC(=NC(C)(C)C)c2ccccc21	.	.	.	-5	.	.	.	.	51
O=C(OC1CCCCC1=O)c1ccc(S(=O)(=O)Nc2ccccc2)cc1 (stereo not drawn)	.	.	.	-5.4	.	.	.	.	.
O=C(NC(=S)NCC1CCCO1)c1ccco1 (stereo not drawn)	.	.	.	-25	.	.	.	.	.
Cc1ccc(/C=C2\SC(=S)N(C3CCS(=O)(=O)C3)C2=O)o1 (stereo not drawn)	.	.	.	.	.	/	/	/	/
Cc1ccc2c(c1)[C@H]1[C@H](CO2)[C@H](c2ccccc2)[C@]2(C)C(=O)Nc3cc(Cl)ccc3C(=O)N12	.	.	/	.	/	/	/	/	/
NC(=S)Nc1cc2ccccc2c2ccccc12	.	.	.	-4.8	.	.	.	.	.
Cc1cc(C)n(-c2nc3ccccc3nc2Nc2ccc(CC(=O)O)cc2)n1	.	.	.	-7.57	.	.	.	.	.
Cn1c(C(=O)N2CCC(C(N)=O)CC2)cc2cc(Cl)ccc21	.	.	.	-6.1	.	.	.	.	.
CCn1cc(Cl)c(C(=O)N2N=C(c3ccc4ccccc4c3)CC2c2ccccc2O)n1 (stereo not drawn)	.	.	.	.	.	/	/	/	/
CC(C(=O)N=c1sc2ccccc2n1C)N1C(=O)C2CC=CCC2C1=O (stereo not drawn)	.	.	.	-4.7	.	.	.	.	.
Cc1ccc2[nH]c3c(NCc4ccccc4)ncnc3c2c1	.	.	.	-7.37	.	.	.	.	.
CCCN(CC#CC(O)(c1ccccc1)c1cccnc1)CCC (stereo not drawn)	.	.	.	.	.	/	/	/	/
O=C(O)Cn1nnnc1-c1ccc(F)cc1	.	.	.	-5.6	.	.	.	.	.
SMILES	MrgX1 allo act	MrgX1 agonist	RGS4 pot	MrgX1 antag	RGS4 inh	MrgX1 ant reconf	HEK293 Ca flux	HEK293 Ca counter	HEK293 Ca cntr2	others
O=c1[nH]c(Nc2ccccc2)cc2ccccc12	19	.	.	.	.	/	.	.	.	MrgX1 allo conf=34%
CC(NC(=O)C1CCN(S(=O)(=O)c2cccc3cccnc23)CC1)c1ccccc1 (stereo not drawn)	6.48	.	.	.	.	/	.	.	.	MrgX1 allo conf=.
CCc1c(C)nc2cc(-c3ccc(OC)c(OC)c3)nn2c1N1CCCC1	17	.	.	.	.	/	.	.	.	MrgX1 allo conf=.
COC(=O)[C@@H]1C[C@@]2(Br)c3ccccc3N(S(=O)(=O)c3ccccc3)[C@H]2N1C(=O)OC	.	.	.	-6	.	.	.	.	61
COC(=O)CNc1nc(Cl)nc(Nc2ccc(Cl)cc2)n1	.	.	.	.	.	/	/	/	/
CCCn1c(-c2cccs2)nc2ccccc21	.	.	.	.	.	/	/	/	/
O=c1cc(C(F)(F)F)[nH]c2ccc(C(F)(F)F)cc12	.	.	.	-4.7	.	.	.	.	.
O=C(COc1ccc(Cl)cc1)Nc1cc(NC(=O)COc2ccc(Cl)cc2)cc(C(=O)O)c1	.	.	.	.	.	/	/	/	/
CCCOC(=O)c1ccc(NC(=O)C(CC)CC)cc1	.	.	.	-6.4	.	.	.	.	.
CCC(=O)N(Cc1cc2cc(C)c(C)cc2[nH]c1=O)C1CCCCC1	7.6	.	.	.	.	/	.	.	.	MrgX1 allo conf=.
Cn1c(SCC(N)=O)nnc1-c1ccc(S(=O)(=O)N2CCCC2)cc1	.	.	.	.	.	/	/	/	/
CC(C)CCNC(=O)NC(=O)COC(=O)C1CCN(S(=O)(=O)c2ccccc2F)CC1	.	.	.	.	.	/	/	/	/
O=C(NCCCNC(=O)c1ccc(Cl)cc1Cl)c1cnccn1	.	.	.	.	.	/	/	/	/
N#CC1=C(N)Oc2cc3c(cc2C1c1ccc(Cl)cc1)OCO3 (stereo not drawn)	.	.	.	-7.9	.	.	.	.	.
O=C(N[C@H](C(=O)O)c1ccccc1)C1CCC(Cn2cnc3ccccc3c2=O)CC1 (stereo partly drawn)	.	.	.	.	.	/	/	/	/
CC(=O)N1CCN(c2nc(-c3cccs3)nc3ccccc23)CC1	.	.	.	-4.7	.	.	.	.	.
CN(C)S(=O)(=O)c1ccc2c(c1)C(CC(=O)O)OC2=O (stereo not drawn)	.	.	.	-4.54	.	.	.	.	.
CCS(=O)(=O)C1=NN2C(=N)/C(=C\c3ccc(OS(=O)(=O)c4ccccc4)c(OC)c3)C(=O)N=C2S1	.	.	.	.	.	/	/	/	/
Cc1ccc(S(=O)(=O)Cn2nnnc2C(CC(C)C)N2CCN(C)CC2)cc1 (stereo not drawn)	.	.	.	.	.	/	/	/	/
CCOc1ccc(NC(=O)NC(=O)N(C(C)C)S(C)(=O)=O)cc1	10	.	.	.	.	/	.	.	.	MrgX1 allo conf=.

Assay outcomes from PubChem.
